Laboratory results taken from ChEMBL document CHEMBL2440113, “Synthesis, radiofluorination, and in vivo evaluation of novel fluorinated and iodinated radiotracers for PET imaging and targeted radionuclide therapy of melanoma” (J Med Chem, 2013).

How the values were obtained:
[1] = Stability of the compound in saline after 6 hrs; type: physicochemical; details: read-out: Stability
How it was run: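 Formulated radiotracer was kept in saline at room temperature; radiochemical purity was checked by analytical radio-HPLC over at least 6 h after preparation.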

Brain [2] = experiment: Biodistribution in brain of C57BL/6J mouse harboring mouse B16-Bl6 cells at 9 to 12 MBq, iv after 3 hrs by PET analysis; type: ADME, organism-based; details: in vivo
How it was run: (§1)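 Ex vivo dissection in B16Bl6-bearing C57BL/6J mice (3x10⁵ cells s.c. right shoulder), done at day 10 or 14 after implantation. The ¹⁸F tracer was given i.v. at 9-12 MBq. Mice were killed by CO₂ at 1, 2 or 3 h. Tumor, organs and tissues were excised, weighed and gamma-counted, then decay-corrected and expressed as %ID/g. n=3-6 per group; mean ± SD.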

Heart = experiment: Biodistribution in heart of C57BL/6J mouse harboring mouse B16-Bl6 cells at 9 to 12 MBq, iv after 3 hrs by PET analysis; type: ADME, organism-based; details: in vivo; how it was run: as §1
Pancreas [3] = experiment: Biodistribution in pancreas of C57BL/6J mouse harboring mouse B16-Bl6 cells at 9 to 12 MBq, iv after 3 hrs by PET analysis; type: ADME, organism-based; details: in vivo; how it was run: as §1
Mus musculus [4] = experiment: Biodistribution in colon and feces of C57BL/6J mouse harboring mouse B16-Bl6 cells at 9 to 12 MBq, iv after 3 hrs by PET analysis; type: ADME, organism-based; details: in vivo; how it was run: as §1
Stomach [5] = experiment: Biodistribution in stomach of C57BL/6J mouse harboring mouse B16-Bl6 cells at 9 to 12 MBq, iv after 3 hrs by PET analysis; type: ADME, organism-based; details: in vivo
How it was run: (§2)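 Ex vivo biodistribution. C57BL/6J mice bearing subcutaneous B16Bl6 tumours (3x10⁵ cells, shoulder), day 10 or 14, received [18F]tracer iv (9-12 MBq). They were killed by CO₂ at 1, 2 or 3 h. Tumours and organs were excised, weighed and gamma-counted. Results are decay-corrected % ID/g; ratios are tumour over tissue. n=3-6 per group; mean ± SD.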

Liver = experiment: Biodistribution in liver of C57BL/6J mouse harboring mouse B16-Bl6 cells at 9 to 12 MBq, iv after 3 hrs by PET analysis; type: ADME, organism-based; details: in vivo; how it was run: as §1
Zone of skin = experiment: Biodistribution in skin of C57BL/6J mouse harboring mouse B16-Bl6 cells at 9 to 12 MBq, iv after 3 hrs by PET analysis; type: ADME, organism-based; details: in vivo; how it was run: as §1
Bone [6] = experiment: Biodistribution in bones of C57BL/6J mouse harboring mouse B16-Bl6 cells at 9 to 12 MBq, iv after 3 hrs by PET analysis; type: ADME, organism-based, Bone element; details: in vivo; how it was run: as §1
Muscle tissue [7] = experiment: Biodistribution in muscle of C57BL/6J mouse harboring mouse B16-Bl6 cells at 9 to 12 MBq, iv after 3 hrs by PET analysis; type: ADME, organism-based; details: in vivo; how it was run: as §1
Pancreas [8] = experiment: Biodistribution in pancreas of C57BL/6J mouse harboring mouse B16-Bl6 cells at 9 to 12 MBq, iv after 2 hrs by PET analysis; type: ADME, organism-based; details: in vivo; how it was run: as §1
Spleen = experiment: Biodistribution in spleen of C57BL/6J mouse harboring mouse B16-Bl6 cells at 9 to 12 MBq, iv after 2 hrs by PET analysis; type: ADME, organism-based; details: in vivo; how it was run: as §1
Mus musculus [9] = experiment: Biodistribution in cecum of C57BL/6J mouse harboring mouse B16-Bl6 cells at 9 to 12 MBq, iv after 2 hrs by PET analysis; type: ADME, organism-based, Caecum; details: in vivo; how it was run: as §1
Mus musculus [10] = experiment: Biodistribution in colon and feces of C57BL/6J mouse harboring mouse B16-Bl6 cells at 9 to 12 MBq, iv after 2 hrs by PET analysis; type: ADME, organism-based; details: in vivo; how it was run: as §1
Stomach [11] = experiment: Biodistribution in stomach of C57BL/6J mouse harboring mouse B16-Bl6 cells at 9 to 12 MBq, iv after 2 hrs by PET analysis; type: ADME, organism-based; details: in vivo; how it was run: as §1
Muscle tissue [12] = experiment: Biodistribution in muscle of C57BL/6J mouse harboring mouse B16-Bl6 cells at 9 to 12 MBq, iv after 2 hrs by PET analysis; type: ADME, organism-based; details: in vivo; how it was run: as §1
Mus musculus [13] = experiment: Biodistribution in tumor of C57BL/6J mouse harboring mouse B16-Bl6 cells at 9 to 12 MBq, iv after 2 hrs by PET analysis; type: ADME, organism-based, Neoplasm; details: in vivo; how it was run: as §2
Brain [14] = experiment: Biodistribution in brain of C57BL/6J mouse harboring mouse B16-Bl6 cells at 9 to 12 MBq, iv after 1 hr by PET analysis; type: ADME, organism-based; details: in vivo; how it was run: as §1
Mus musculus [15] = experiment: Biodistribution in small intestine of C57BL/6J mouse harboring mouse B16-Bl6 cells at 9 to 12 MBq, iv after 1 hr by PET analysis; type: ADME, organism-based; details: in vivo; how it was run: as §1
Mus musculus [16] = experiment: Biodistribution in eyes of C57BL/6J mouse harboring mouse B16-Bl6 cells at 9 to 12 MBq, iv after 1 hr by PET analysis; type: ADME, organism-based, Eye; details: in vivo; how it was run: as §1
[17] = Ratio of drug level in tumor to bone in C57BL/6J mouse harboring mouse B16-Bl6 cells at 8 to 12 MBq, iv after 1 hr by PET analysis; type: ADME, organism-based; details: in vivo
How it was run: (§3)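 Static whole-body PET at 1 h after tail-vein injection of [18F]tracer (9-12 MBq/0.15 mL) in C57BL/6J mice carrying subcutaneous B16Bl6 shoulder tumours (3x10⁵ cells), imaged day 10 or 14. Mice under ketamine/xylazine ip. 25 min acquisition, OSEM reconstruction. ROI % ID/g = counts/g/min ÷ injected dose; ratios = tumour % ID/g ÷ organ % ID/g. n=2-8; mean ± SD.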

Mus musculus [18] = experiment: Biodistribution in tumor of C57BL/6J mouse harboring mouse B16-Bl6 cells at 9 to 12 MBq, iv after 1 hr by PET analysis; type: ADME, organism-based, Neoplasm; details: in vivo; how it was run: as §2
[19] = Ratio of drug level in tumor to muscle in C57BL/6J mouse harboring mouse B16-Bl6 cells at 8 to 12 MBq, iv after 1 hr by PET analysis; type: ADME, organism-based; details: in vivo; how it was run: as §3
Bone [20] = experiment: Biodistribution in bone of C57BL/6J mouse harboring mouse B16-Bl6 cells at 8 to 12 MBq, iv after 1 hr by PET analysis; type: ADME, organism-based, Bone element; details: in vivo
How it was run: (§4)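 C57BL/6J mice were inoculated s.c. on the right shoulder with 3x10⁵ B16Bl6 cells in PBS under isoflurane, and imaged at day 10 or 14 (tumor volume 431.8 ± 154.3 mm³). The ¹⁸F tracer was given i.v. via tail vein, 8-12 MBq (methods: 9-12 MBq/0.15 mL). Under ketamine/xylazine i.p., a 25-min whole-body static PET scan ran at 1 h. ROI %ID/g = counts/g/min ÷ injected dose. n=2-8; mean ± SD.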

Mus musculus [21] = experiment: Biodistribution in eye of C57BL/6J mouse harboring mouse B16-Bl6 cells at 8 to 12 MBq, iv after 1 hr by PET analysis; type: ADME, organism-based; details: in vivo; how it was run: as §4
Mus musculus [22] = experiment: Biodistribution in tumor of C57BL/6J mouse harboring mouse B16-Bl6 cells at 8 to 12 MBq, iv after 1 hr by PET analysis; type: ADME, organism-based, Neoplasm; details: in vivo; how it was run: as §3
Mus musculus [23] = experiment: Ratio of drug level in tumor to bone in C57BL/6J mouse harboring mouse B16-Bl6 cells at 9 to 12 MBq, iv after 2 hrs by PET analysis; details: in vivo
Mus musculus [24] = experiment: Ratio of drug level in tumor to muscle in C57BL/6J mouse harboring mouse B16-Bl6 cells at 9 to 12 MBq, iv after 2 hrs by PET analysis; details: in vivo

Row | remaining at 6 h [1] [%] | Drug uptake (Brain [2]) [% ID/g] | Drug uptake (Heart) [% ID/g] | Drug uptake (Pancreas [3]) [% ID/g] | Drug uptake (Mus musculus [4]) [% ID/g] | Drug uptake (Stomach [5]) [% ID/g] | Drug uptake (Liver) [% ID/g] | Drug uptake (Zone of skin) [% ID/g] | Drug uptake (Bone [6]) [% ID/g] | Drug uptake (Muscle tissue [7]) [% ID/g] | Drug uptake (Pancreas [8]) [% ID/g] | Drug uptake (Spleen) [% ID/g] | Drug uptake (Mus musculus [9]) [% ID/g] | Drug uptake (Mus musculus [10]) [% ID/g] | Drug uptake (Stomach [11]) [% ID/g] | Drug uptake (Muscle tissue [12]) [% ID/g] | Drug uptake (Mus musculus [13]) [% ID/g] | Drug uptake (Brain [14]) [% ID/g] | Drug uptake (Mus musculus [15]) [% ID/g] | Drug uptake (Mus musculus [16]) [% ID/g] | Compound | further results
1 | > 99 | 1.72 | 3 | 1.81 | 12.63 | 5.39 | 2.6 | 1.47 | 3.61 | 1.11 | 1.56 | 2.38 | 12.1 | 8.14 | 7.35 | 1.04 | 5.81 | 1.03 | 16.68 | 12.24 | CCN(CCNC(=O)c1cnc2cc(I)ccc2n1)CCOCCOCCOCCOCCOCCOCCOCC[18F] | Ratio [17]: 2.67; Drug uptake (Mus musculus [18]): 9.81 % ID/g; Ratio [19]: 6.62; Drug uptake (Bone [20]): 2.48 % ID/g; Drug uptake (Mus musculus [21]): 5.53 % ID/g; Drug uptake (Mus musculus [22]): 6.63 % ID/g; Ratio (Mus musculus [23]): 2.75; Ratio (Mus musculus [24]): 5.75
2 | > 99 | 1.37 | 2.32 | 1.33 | 8.09 | 2.81 | 1.99 | 1.05 | 3.27 | 0.81 | 1.33 | 2.88 | 8.94 | 6.05 | 2.48 | 0.92 | 13.07 | 1.82 | 7.58 | 18.36 | CCN(CCNC(=O)c1cnc2cc(I)ccc2n1)CCOCCOCCOCC[18F] | Ratio [17]: 7.65; Drug uptake (Mus musculus [18]): 14.05 % ID/g; Ratio [19]: 11.04; Drug uptake (Bone [20]): 1.98 % ID/g; Drug uptake (Mus musculus [21]): 10.5 % ID/g; Drug uptake (Mus musculus [22]): 14.33 % ID/g; Ratio (Mus musculus [23]): 7.13; Ratio (Mus musculus [24]): 14.46
